Consider 9 compounds from ChEMBL document CHEMBL1129967, “3'-Chloro-3 alpha-(diphenylmethoxy)tropane but not 4'-chloro-3 alpha-(diphenylmethoxy)tropane produces a cocaine-like behavioral profile” (J Med Chem, 1997).

Experiment [1] deals with Sodium-dependent dopamine transporter (Rattus norvegicus) (UniProt P23977). The experiment in a line: Selectivity ratio for [3H]-DA uptake inhibition to DAT binding. The format is functional.
Experiment [2] has as its target T1, Sodium-dependent dopamine transporter (Rattus norvegicus, UniProt P23977). Kind of experiment: [3H]-Dopamine uptake inhibition in rat caudate putamen. The format is functional, tissue-based. Put shortly:
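Rat caudate putamen chopped into 225 μm slices, in oxygenated Krebs-HEPES at 37 °C. Filtered, tracer extracted with methanol/HCl and counted; filter blank subtracted. IC50 from the linear portion of the concentration–response curve by linear regression.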

The target in experiment [3] is Sodium-dependent serotonin transporter (Rattus norvegicus) (UniProt P31652). The experiment in a line: Percent inhibition at 10 uM for displacement of [3H]- citalopram binding at the serotonin transporter (5HTT). Put shortly:
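Run by a contract screening service under a published method: [3H]citalopram at 0.7 nM final concentration.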
A general note: Loss of bound radioactivity is the signal in a displacement assay; it reports binding, not function.

The target of experiment [4] is T2, Muscarinic acetylcholine receptor M1 (Rattus norvegicus, UniProt P08482).
T2 sequence (P08482 whole entry): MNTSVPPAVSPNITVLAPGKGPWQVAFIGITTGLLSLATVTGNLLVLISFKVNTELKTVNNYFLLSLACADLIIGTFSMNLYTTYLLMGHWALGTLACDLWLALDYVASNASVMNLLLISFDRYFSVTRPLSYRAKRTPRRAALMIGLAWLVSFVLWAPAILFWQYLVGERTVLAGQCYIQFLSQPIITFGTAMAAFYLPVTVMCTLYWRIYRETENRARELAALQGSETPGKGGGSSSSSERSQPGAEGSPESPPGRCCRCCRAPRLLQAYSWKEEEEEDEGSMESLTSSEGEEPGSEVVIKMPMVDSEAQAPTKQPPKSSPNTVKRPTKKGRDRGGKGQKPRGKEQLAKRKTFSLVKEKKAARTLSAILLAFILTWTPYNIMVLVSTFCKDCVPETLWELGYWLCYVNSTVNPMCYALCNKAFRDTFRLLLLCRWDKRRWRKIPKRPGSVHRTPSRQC
The experiment in a line: Displacement of [3H]pirenzepine binding at Muscarinic acetylcholine receptor M1 in rat brain P2 membranes. Format: cell membranes, Membrane. Put shortly:
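Rat brain P2 membranes (0.3 mg protein) in 50 mM Tris-HCl pH 7.4 with 5 mM MgCl2 and 5 nM [3H]pirenzepine. Nine competitor concentrations (0.03–300 nM), 60 min at 37 °C, filtered. Nonspecific binding defined with 10 μM QNB.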

For experiment [5], the target named is T1, Sodium-dependent dopamine transporter. Kind of experiment: Displacement of [3H]WIN-35428 binding to the dopamine transporter (DAT) in Rat Caudate Putamen.
The target of experiment [6] is Norepinephrine transporter (Rattus norvegicus) (UniProt Q9WTR4). Kind of experiment: Percent inhibition at 10 uM for displacement of [3H]- desmethylimipramine binding at the norepinephrine transporter (NET) in rat cortex. In outline: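 Run by a contract screening service under a published method: [3H]desmethylimipramine at 3.0 nM final concentration.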

The structures appear in SMILES notation.

T1 sequence (P23977 whole entry): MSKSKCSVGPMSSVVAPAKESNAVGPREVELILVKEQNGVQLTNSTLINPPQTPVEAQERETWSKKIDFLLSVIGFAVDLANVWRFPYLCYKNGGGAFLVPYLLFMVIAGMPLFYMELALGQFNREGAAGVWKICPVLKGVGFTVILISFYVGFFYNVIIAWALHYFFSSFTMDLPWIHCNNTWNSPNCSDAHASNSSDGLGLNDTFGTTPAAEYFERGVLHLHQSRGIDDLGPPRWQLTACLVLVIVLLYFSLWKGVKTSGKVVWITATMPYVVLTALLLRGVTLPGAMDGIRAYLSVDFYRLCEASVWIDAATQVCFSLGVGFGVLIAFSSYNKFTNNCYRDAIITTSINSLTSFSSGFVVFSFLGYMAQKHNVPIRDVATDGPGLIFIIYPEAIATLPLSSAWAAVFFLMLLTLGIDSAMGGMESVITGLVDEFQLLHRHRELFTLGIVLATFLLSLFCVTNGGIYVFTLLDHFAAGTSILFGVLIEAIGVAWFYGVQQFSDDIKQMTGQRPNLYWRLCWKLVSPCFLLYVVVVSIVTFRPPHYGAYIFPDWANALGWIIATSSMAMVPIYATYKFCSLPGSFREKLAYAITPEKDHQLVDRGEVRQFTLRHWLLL
Sodium-dependent dopamine transporter (Rattus norvegicus), sequence (P23977 whole entry): as above
Sodium-dependent serotonin transporter (Rattus norvegicus), sequence (P31652 whole entry): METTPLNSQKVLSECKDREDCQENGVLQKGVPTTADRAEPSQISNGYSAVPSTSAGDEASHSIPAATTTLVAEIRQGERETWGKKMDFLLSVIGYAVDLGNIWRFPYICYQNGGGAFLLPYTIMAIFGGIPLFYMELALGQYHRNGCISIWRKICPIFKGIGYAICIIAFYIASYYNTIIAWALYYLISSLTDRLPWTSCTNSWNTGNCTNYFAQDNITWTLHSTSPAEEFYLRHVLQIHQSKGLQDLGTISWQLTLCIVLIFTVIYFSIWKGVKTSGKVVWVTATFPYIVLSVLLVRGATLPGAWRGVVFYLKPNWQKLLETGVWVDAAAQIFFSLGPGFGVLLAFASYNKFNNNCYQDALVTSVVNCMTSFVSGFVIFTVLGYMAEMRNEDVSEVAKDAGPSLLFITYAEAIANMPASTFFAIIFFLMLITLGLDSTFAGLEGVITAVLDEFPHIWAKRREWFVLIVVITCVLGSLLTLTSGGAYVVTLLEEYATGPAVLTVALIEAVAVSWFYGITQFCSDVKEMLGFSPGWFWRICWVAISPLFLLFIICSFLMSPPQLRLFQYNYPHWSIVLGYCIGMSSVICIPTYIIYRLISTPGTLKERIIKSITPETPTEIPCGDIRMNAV
Norepinephrine transporter (Rattus norvegicus), sequence (Q9WTR4 as listed by the source): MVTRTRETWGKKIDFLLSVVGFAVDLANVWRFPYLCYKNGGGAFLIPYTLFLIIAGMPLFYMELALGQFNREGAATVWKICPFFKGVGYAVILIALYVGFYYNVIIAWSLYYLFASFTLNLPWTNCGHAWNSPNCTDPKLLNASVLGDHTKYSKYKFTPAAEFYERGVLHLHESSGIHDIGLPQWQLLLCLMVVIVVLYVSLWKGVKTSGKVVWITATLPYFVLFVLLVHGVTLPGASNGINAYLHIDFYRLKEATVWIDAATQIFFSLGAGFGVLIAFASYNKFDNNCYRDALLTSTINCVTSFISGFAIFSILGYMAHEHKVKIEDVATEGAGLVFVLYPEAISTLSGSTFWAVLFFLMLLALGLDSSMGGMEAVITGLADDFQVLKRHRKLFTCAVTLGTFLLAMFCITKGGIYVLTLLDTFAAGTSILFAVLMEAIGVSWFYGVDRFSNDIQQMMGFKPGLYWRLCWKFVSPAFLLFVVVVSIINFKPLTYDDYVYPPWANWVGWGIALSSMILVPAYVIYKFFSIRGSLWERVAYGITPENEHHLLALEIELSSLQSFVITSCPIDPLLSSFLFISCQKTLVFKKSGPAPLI

For `CN1[C@@H]2CC[C@H]1C[C@@H](OC(c1cccc(F)c1)c1cccc(F)c1)C2`, the Selectivity ratio in experiment [1] amounted to 8.6. The compound also registered an IC50 in experiment [2] of 407 nM. The I in experiment [3] was 72.6%; in experiment [6], 75.6%. Besides, the figures for the Ki in experiment [4] and in experiment [5] were 0.85 nM and 47.4 nM, respectively.

In the case of `Cc1ccccc1C(O[C@H]1C[C@H]2CC[C@@H](C1)N2C)c1ccccc1` (some centres not stated), the Selectivity ratio in experiment [1] was 3.9. Moreover, inhibition in experiment [2] was half-maximal at 1200 nM (IC50). Also, the I is 35.7% in experiment [3] and 66.5% in experiment [6]. Moreover, the results for the inhibitory constant (Ki) in experiment [4] and in experiment [5] were 0.5 nM and 309 nM, respectively.

For the compound `CN1[C@@H]2CC[C@H]1C[C@@H](OC(c1ccccc1)c1cccc(F)c1)C2` (some centres not stated), the Selectivity ratio in experiment [1] stood at 3.7. Further, in experiment [2], it took 250 nM to reach half-maximal inhibition (IC50). The figures for the I in experiment [3] and in experiment [6] were 42.2% and 82.4%, respectively. Further, the inhibitory constant (Ki) in experiment [4] was found to be 0.6 nM; in experiment [5], 68.5 nM.

Regarding `CN1C2CCC1CC(OC(c1ccccc1)c1ccc(Cl)cc1)C2` (configuration not stated), the Selectivity ratio in experiment [1] was determined as 3.8. The I in experiment [3] was 34%; in experiment [6], 32%. The affinity in experiment [4] corresponds to a Ki of 1.48 nM.

`CN1[C@@H]2CC[C@H]1C[C@@H](OC(c1ccccc1)c1ccccc1F)C2` (some centres not stated): the Selectivity ratio in experiment [1] came out at 2.8. Further, the half-inhibitory concentration (IC50) in experiment [2] is 140 nM. In addition, the I turned out to be 22.3% in experiment [3] and 17.8% in experiment [6]. In addition, the Ki in experiment [4] was 0.43 nM; in experiment [5], 50 nM.

Consider `CN1[C@@H]2CC[C@H]1C[C@@H](OC(c1ccccc1)c1ccccc1N)C2` (some centres not stated) [AMINOBENZTROPINE], for which the Selectivity ratio in experiment [1] was 0.2. Further, in experiment [2], the midpoint of inhibition, the IC50, lay at 373 nM. In addition, the I was determined as 16% in experiment [3] and 14% in experiment [6]. The Ki in experiment [4] is 1.12 nM; in experiment [5] it was 1840 nM.

As for `CN1[C@@H]2CC[C@H]1C[C@@H](OC(c1ccccc1)c1ccccc1Cl)C2` (some centres not stated), in experiment [1], the Selectivity ratio was determined as 4.4. Moreover, the IC50 in experiment [2] was determined as 997 nM. The I came to 55.4% in experiment [3] and 76.1% in experiment [6]. The results for the Ki in experiment [4] and in experiment [5] were 0.41 nM and 228 nM, respectively.

Turning to `CN1[C@@H]2CC[C@H]1C[C@@H](OC(c1ccccc1)c1cccc(Cl)c1)C2` (some centres not stated), the Selectivity ratio in experiment [1] worked out at 10.6. In addition, the IC50 in experiment [2] amounted to 228 nM. For the same compound, the I in experiment [3] was 24.5%; in experiment [6], 74.7%. The Ki is 0.98 nM in experiment [4] and 21.6 nM in experiment [5].

Turning to `CN1[C@@H]2CC[C@H]1C[C@@H](OC(c1ccccc1)c1cccc(C(F)(F)F)c1)C2` (some centres not stated), the Selectivity ratio in experiment [1] was 2.4. Further, half-maximal inhibition in experiment [2] (IC50) was put at 457 nM. Further, the I was 59.8% in experiment [3] and 78.5% in experiment [6]. Moreover, the Ki in experiment [4] stood at 2.52 nM; in experiment [5] it was 187 nM.

For orientation: IC50 means the point on the concentration scale where inhibition reaches its midpoint. For orientation: Ki means the equilibrium dissociation constant of an inhibitor or competing ligand from its target. Lower therefore signals higher affinity.
